For data set [1], the system named is HeLa. Nature of the data set: Antagonist activity at human TGF-beta receptor in HeLa cells assessed as reduction in TGF-beta1-induced Smad3 phosphorylation at 100 uM after 1 hr by Western blot analysis. Type of data set: functional, cell-based. In a few lines:
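Starved HeLa cells given 0.1% DMSO vehicle or 100 μM compound for 1 h, with or without TGF-β1. Lysates in Laemmli buffer were denatured 10 min at 95°C and run on 7.5% SDS gels, then transferred to PVDF. Blots were probed with p-Smad3 and Smad3 antibodies (1:1000) and detected by ECL.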
On the technique in general: In western blotting, separated proteins are transferred to a membrane and probed.

In data set [2] the test system is HeLa. In words: Antimigratory activity against human HeLa cells assessed as inhibition of TGF-beta1-induced cell migration at 100 uM after 24 hrs by scratch motility assay. The data set is classed as functional, cell-based. In a few lines:
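Confluent HeLa monolayers (1 × 10^6 cells/well), starved 24 h, were scratched with a pipette tip and washed. They then received 0.1% DMSO or 100 μM compound ± TGF-β1 for 24 h. Cells in five random fields of the scratch were counted and averaged per field.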

Data set [3] has as its target TGF-beta receptor type-2 (Homo sapiens) (UniProt P37173). In words: Inhibition of TGF-beta1 induced TGF-beta type 2 receptor dimerization in human HeLa cells assessed as receptor dimers by bleaching-step counting assay (reference value: 39.9 +/- 2.5%). Details: scale not given: the % may be the effect or the level left. The data set is classed as cell-based.
Data set [4] has the same target. In words: Displacement of biotinylated TGF-beta1 from human TGF-beta type 2 receptor at 100 uM after 1 hr by avidin-FITC-based flow cytometry. A digest of the protocol: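 HeLa cells were incubated 1 h with 0.1% DMSO or 100 μM compound in the presence of biotinylated TGF-β1. Bound ligand was detected with avidin-FITC and fluorescence intensity read by flow cytometry.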

The test system of data set [5] is HeLa. Nature of the data set: Antagonist activity at human TGF-beta receptor in HeLa cells assessed as reduction in TGF-beta1-induced p21 expression at 100 uM after 24 hrs by Western blot analysis. The data set is classed as functional, cell-based. In a few lines:
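Starved HeLa cells exposed to vehicle (0.1% DMSO) or 100 μM compound for 24 h, with or without TGF-β1. Lysates were denatured at 95°C and separated on 7.5% SDS gels. PVDF blots were probed with anti-p21 (1:1000) and read by enhanced chemiluminescence.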

For data set [6], the system named is HeLa. In words: Cytotoxicity against human HeLa cells at 1 to 200 uM after 24 hrs by MTS proliferation assay. Type of data set: cell-based. A digest of the protocol: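 HeLa cells were seeded at 1 × 10^4 per well in complete medium for 24 h. They were then exposed to vehicle (0.1% DMSO) or 0–200 μM compound for 24 h. Proliferation was read with a CellTiter 96 Aqueous non-radioactive (MTS-type) assay.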
On the technique in general: Formazan colour is commonly taken as a measure of viable cells.

Data set [7] has as its system HeLa. In words: Antagonist activity at human TGF-beta receptor in HeLa cells assessed as suppression of nuclear translocation of Smad3 at 100 uM after 1 hr by immunofluorescence imaging. The data set is classed as functional, cell-based. A digest of the protocol: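 HeLa cells were grown 24 h, then serum-starved 24 h and treated 1 h with 0.1% DMSO or 100 μM compound, ± TGF-β1. Cells were fixed in 4% paraformaldehyde, permeabilized with 0.1% Triton X-100 and blocked with 1% BSA/PBST. Staining used anti-Smad3 (1:200, overnight) and Alexa 488 secondary (1:500), imaged by confocal microscopy.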

In data set [8] the target is TGF-beta receptor type-2 (Homo sapiens) (UniProt P37173). In words: Inhibition of TGF-beta1 induced TGF-beta type 2 receptor dimerization in human HeLa cells at 100 uM after 1 hr by single-molecule fluorescence microscopy. Type of data set: cell-based. A digest of the protocol: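 HeLa cells were transfected for 4 h with TβRII-GFP plasmid (0.2 μg/mL) to give low expression. They were given 0.1% DMSO or 100 μM compound for 1 h, then 15 min with 10 ng/mL TGF-β1 where stimulated. Live-cell TIRF imaging used 488-nm excitation at 10 Hz for 200 frames. Spot intensities were fitted with Gaussians to give monomer/dimer fractions; purified GFP served as monomer reference.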

Data set [9] relates to HeLa. In words: Antimigratory activity against human HeLa cells assessed as inhibition of TGF-beta1-induced cell invasion across collagen matrix at 100 uM after 24 hr by collagen-based cell Invasion assay.

Molecules are shown by their SMILES. The source made the active and inactive calls. The calls are words filed in the database; no cut-off is given here.

Sequence of TGF-beta receptor type-2 (Homo sapiens) (P37173 whole entry): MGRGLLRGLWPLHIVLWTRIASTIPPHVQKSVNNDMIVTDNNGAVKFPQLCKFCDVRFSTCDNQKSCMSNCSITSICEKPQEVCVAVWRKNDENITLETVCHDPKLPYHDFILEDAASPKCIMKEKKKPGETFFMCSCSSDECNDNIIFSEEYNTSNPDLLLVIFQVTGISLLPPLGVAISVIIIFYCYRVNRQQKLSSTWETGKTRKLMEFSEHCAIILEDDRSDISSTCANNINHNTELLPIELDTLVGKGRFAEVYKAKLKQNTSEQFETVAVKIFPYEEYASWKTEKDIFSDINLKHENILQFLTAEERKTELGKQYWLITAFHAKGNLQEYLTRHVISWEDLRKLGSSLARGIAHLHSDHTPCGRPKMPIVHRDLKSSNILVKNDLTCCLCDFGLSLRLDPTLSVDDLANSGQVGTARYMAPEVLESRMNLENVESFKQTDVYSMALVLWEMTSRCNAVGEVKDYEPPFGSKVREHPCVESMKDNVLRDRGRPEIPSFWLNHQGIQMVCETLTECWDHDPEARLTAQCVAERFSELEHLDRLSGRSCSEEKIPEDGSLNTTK

With `COc1ccc([C@@H]2CC(=O)c3c(O)cc(O)cc3O2)cc1O` [HESPERETIN], the inhibition entry with HeLa [1], with HeLa [2], in the data set with HeLa [5], in the data set on HeLa [7] and with HeLa [9] was “Active” throughout. The Activity in data set [3] is 19.5%; in the data set with HeLa [6], “Non-toxic”. Further, the outcome in data set [4] was Active. The compound also returned an inhibition in data set [8] of 19.9%.

What is called inhibition is the drop in the measured response relative to a control, in per cent.

The values above are taken from ChEMBL document CHEMBL2203206, “Hesperetin: an inhibitor of the transforming growth factor-β (TGF-β) signaling pathway” (Eur J Med Chem, 2012).
